This passage reports Activity and IC50 results from ChEMBL document CHEMBL3758101, “Synthesis and biological evaluation of fluorinated 1,5-diarylpyrrole-3-alkoxyethyl ether derivatives as selective COX-2 inhibitors endowed with anti-inflammatory activity” (Eur J Med Chem, 2016).

Active and inactive are the calls of the source.

What is called IC50 is the concentration at which inhibition is half-maximal.

The subject of one experiment is Mus musculus. The experiment can be described thus: Antinociceptive activity in CD1 albino mouse model of acetic acid-induced visceral pain assessed as number of writhes at 3 mg/kg, po pretreated for 30 mins before acetic acid challenge measured after 5 mins (reference value: 30.5 +/- 1.7). It counts as functional.
Experiment [1] deals with Rattus norvegicus. The experiment is described as follows: Antihyperalgesic effect in Sprague-Dawley rat model of monosodium iodoacetate-induced osteoarthritis assessed as withdrawal threshold at 10 mg/kg, ip administered 14 days post MIA challenge measured after 30 mins by paw pressure test (reference value: 37.8 +/- 3.3 g). It counts as functional. An outline of the steps: (§1)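 Male Sprague–Dawley rats (200–250 g). MIA (2 mg/25 µL) was injected into the left tibiotarsal joint on day 0 under 2% isoflurane; controls received 25 µL saline. On day 14 compound or vehicle was given at time 0. Paw pressure threshold (g) was read with an analgesimeter using a blunt conical probe on the dorsal paw at 30, 60, 90 and 120 min. Mean ± s.e.m., 6 rats.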

Experiment [2] has as its system Rattus norvegicus. The experiment can be described thus: Antihyperalgesic effect in Sprague-Dawley rat model of monosodium iodoacetate-induced osteoarthritis assessed as withdrawal threshold at 20 mg/kg, ip administered 14 days post MIA challenge measured after 30 mins by paw pressure test (reference value: 37.8 +/- 3.3 g). In kind it is functional. An outline of the steps: as §1

In experiment [3] the test system is Rattus norvegicus. The experiment can be described thus: Antihyperalgesic effect in Sprague-Dawley rat model of monosodium iodoacetate-induced osteoarthritis assessed as withdrawal threshold at 10 mg/kg, ip administered 14 days post MIA challenge measured after 60 mins by paw pressure test (reference value: 36.1 +/- 3.5 g). It counts as functional. An outline of the steps:
as §1

In experiment [4] the test system is Rattus norvegicus. The experiment is described as follows: Antihyperalgesic effect in Sprague-Dawley rat model of monosodium iodoacetate-induced osteoarthritis assessed as withdrawal threshold at 20 mg/kg, ip administered 14 days post MIA challenge measured after 60 mins by paw pressure test (reference value: 36.1 +/- 3.5 g). It counts as functional. An outline of the steps: as §1

In experiment [5] the test system is Rattus norvegicus. The experiment can be described thus: Antihyperalgesic effect in Sprague-Dawley rat model of monosodium iodoacetate-induced osteoarthritis assessed as withdrawal threshold at 3 mg/kg, ip administered 14 days post MIA challenge measured after 90 mins by paw pressure test (reference value: 37.8 +/- 3.1 g). It counts as functional. Put shortly:
as §1

For experiment [6], the system named is Rattus norvegicus. The experiment is described as follows: Antihyperalgesic effect in Sprague-Dawley rat model of monosodium iodoacetate-induced osteoarthritis assessed as withdrawal threshold at 3 mg/kg, ip administered 14 days post MIA challenge measured after 120 mins by paw pressure test (reference value: 39.2 +/- 4 g). It counts as functional. Put shortly:
as §1

The subject of experiment [7] is Rattus norvegicus. The experiment can be described thus: Antihyperalgesic effect in Sprague-Dawley rat model of monosodium iodoacetate-induced osteoarthritis assessed as withdrawal threshold at 10 mg/kg, ip administered 14 days post MIA challenge measured after 120 mins by paw pressure test (reference value: 39.2 +/- 4 g). It counts as functional. Put shortly:
as §1

In experiment [8] the test system is HaCaT. The experiment can be described thus: Antiproliferative activity against human HaCaT cells at 50 uM after 24 hrs by BrdU incorporation assay. In kind it is functional, cell-based. Put shortly:
(§2)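 HaCaT human keratinocytes were grown in high-glucose DMEM with 10% FBS and 2 mM L-glutamine at 37 °C and 5% CO2 to 80% confluency. Cells were treated 24 h with compound at 1, 10 or 50 µM (final DMSO ≤0.1%). Proliferation was read by BrdU incorporation as % of DMSO control; three experiments.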
For orientation: Incorporation of labelled thymidine or its analogues reports DNA synthesis.

In experiment [9] the test system is HaCaT. The experiment is described as follows: Antiproliferative activity against human HaCaT cells at 1 uM after 24 hrs by BrdU incorporation assay. In kind it is functional, cell-based. An outline of the steps:
as §2

The target in experiment [10] is T1, Prostaglandin G/H synthase 1 (Mus musculus, UniProt P22437).
T1 sequence (P22437 whole entry): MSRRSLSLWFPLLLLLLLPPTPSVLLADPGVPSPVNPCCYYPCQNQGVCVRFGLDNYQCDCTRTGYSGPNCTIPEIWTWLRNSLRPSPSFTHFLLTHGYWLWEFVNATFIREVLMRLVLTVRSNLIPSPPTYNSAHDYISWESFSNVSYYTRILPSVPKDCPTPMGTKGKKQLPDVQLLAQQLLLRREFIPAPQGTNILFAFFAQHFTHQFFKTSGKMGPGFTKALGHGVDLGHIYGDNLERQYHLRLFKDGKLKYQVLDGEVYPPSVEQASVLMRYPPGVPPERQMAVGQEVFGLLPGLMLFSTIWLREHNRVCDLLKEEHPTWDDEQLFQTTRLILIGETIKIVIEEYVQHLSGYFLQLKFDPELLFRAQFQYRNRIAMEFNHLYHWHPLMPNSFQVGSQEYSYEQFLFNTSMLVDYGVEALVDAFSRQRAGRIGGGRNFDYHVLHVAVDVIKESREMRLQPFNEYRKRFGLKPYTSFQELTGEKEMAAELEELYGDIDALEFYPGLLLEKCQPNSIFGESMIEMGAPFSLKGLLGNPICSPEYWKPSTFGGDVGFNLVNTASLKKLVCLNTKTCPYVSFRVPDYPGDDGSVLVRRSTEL
The experiment can be described thus: Inhibition of COX-1 in mouse J774 cells assessed as reduction in PGE2 level using arachidonic acid as substrate preincubated for 15 mins followed by incubation with arachidonic acid for 30 mins by radio immunoassay. In kind it is cell-based. Put shortly: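 Murine J774 macrophages (2.5 × 10^5 cells/mL) were adhered 2 h at 37 °C and given fresh medium. Cells were pretreated with compound at 100 µM for 15 min, then incubated 30 min at 37 °C with 15 µM arachidonic acid. Supernatant PGE2 was measured by RIA as % inhibition versus control; triplicate wells, three experiments, IC50 from a sigmoidal variable-slope fit.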

The subject of experiment [11] is Rattus norvegicus. The experiment can be described thus: Antiinflammatory activity in Sprague-Dawley rat model of carrageenan-induced […] at 10 mg/kg, po administered 2 hrs post carrageenan challenge measured after 30 mins by […] (reference value: 34.1 +/- 2.3 ml). In kind it is functional. A general note: The carrageenan paw model is a standard test of acute inflammation.

The subject of experiment [12] is Rattus norvegicus. The experiment is described as follows: Antiinflammatory activity in Sprague-Dawley rat model of carrageenan-induced paw edema assessed as paw volume at 10 mg/kg, po administered 2 hrs post carrageenan challenge measured after 90 mins by plethysmometry (reference value: 37.2 +/- 3.4 ml). In kind it is functional.

Turning to `Cc1c(CCOCCCF)cc(-c2ccc(S(C)(=O)=O)cc2)n1-c1ccc(F)cc1`, the Activity with Mus musculus amounted to 21.8; with Rattus norvegicus [1] it was 50.3 g; in the experiment with Rattus norvegicus [2], 51.3 g; in the experiment with Rattus norvegicus [3], 51.8 g; in the experiment on Rattus norvegicus [4] it was 54.5 g; in the experiment with Rattus norvegicus [5] it was 42.4 g. The Activity was 39 g with Rattus norvegicus [6], 40.6 g with Rattus norvegicus [7], 51.7 g with Rattus norvegicus [11] and 47.2 g in the experiment with Rattus norvegicus [12]. For the same molecule, the result with HaCaT [8] was Active. In the experiment with HaCaT [9], the outcome was inactive. In addition, in experiment [10], the IC50 was greater than 100 µM.
